CTSL1 counter = Fasciola hepatica cathepsin L1 inhibitors, primary screen, counter-screen for PFM18AAP inhibitor project, biochemical, QFRET, fluorogenic peptide substrate; recombinant F. hepatica cathepsin L1, Z-Leu-Arg-MCA fluorescence; inhibition, % at 5.96 µM; 300,000 compounds, 0.49% hits;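 active means inhibition above the mean of all tested compounds plus 3 SD, set per screening campaign, cut at about 17% in these data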;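 further: 0% = plate median of test compound wells and 100% = 1 µM Z-Phe-Ala-diazomethylketone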
GSTO1 inh = inhibitors of recombinant GSTO1, primary screen, counter-screen for RBBP9 inhibitor project, biochemical, fluorescence polarization; AID 1974, 2009; inhibition, % at 5.96 µM; Glutathione S-transferase omega-1 (Homo sapiens), P78417; 300,000 compounds, 1.1% hits; activity-based probe fluorescence polarization;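 active means inhibition above the campaign mean inhibition plus 3 SD, cut at about 35% in these data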;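 further: 0% = GSTO1-1 with DMSO and 100% = wells lacking GSTO1-1 enzyme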
PP5 primary = PP5 phosphatase inhibitors, primary screen, biochemical, fluorescence. purified PP5c, OMFP substrate fluorescence. 320,000 compounds, 0.18% hits. inhibition, % at 6.7 µM;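 active means inhibition above the campaign's mean inhibition across all tested compounds plus 3 SD, cut at about 9.5% in these data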;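 further: 0% = DMSO only and 100% = 100 µM cantharidin control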
PAD4 FP inh = human PAD4 inhibitors, primary screen, biochemical, fluorescence polarization, 1536-well format | inhibition, % at 6.36 µM | 330,000 compounds, 0.41% hits | AID 485272, 2010 | recombinant PAD4, RCA probe fluorescence polarization;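 active means percent inhibition above a cutoff equal to the mean of all tested compounds plus 3 SD, cut at about 15% in these data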;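 further: 0% = PAD4 with RCA probe and DMSO and 100% = probe without PAD4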
Target sequence (Q9UM07 whole entry, looked up): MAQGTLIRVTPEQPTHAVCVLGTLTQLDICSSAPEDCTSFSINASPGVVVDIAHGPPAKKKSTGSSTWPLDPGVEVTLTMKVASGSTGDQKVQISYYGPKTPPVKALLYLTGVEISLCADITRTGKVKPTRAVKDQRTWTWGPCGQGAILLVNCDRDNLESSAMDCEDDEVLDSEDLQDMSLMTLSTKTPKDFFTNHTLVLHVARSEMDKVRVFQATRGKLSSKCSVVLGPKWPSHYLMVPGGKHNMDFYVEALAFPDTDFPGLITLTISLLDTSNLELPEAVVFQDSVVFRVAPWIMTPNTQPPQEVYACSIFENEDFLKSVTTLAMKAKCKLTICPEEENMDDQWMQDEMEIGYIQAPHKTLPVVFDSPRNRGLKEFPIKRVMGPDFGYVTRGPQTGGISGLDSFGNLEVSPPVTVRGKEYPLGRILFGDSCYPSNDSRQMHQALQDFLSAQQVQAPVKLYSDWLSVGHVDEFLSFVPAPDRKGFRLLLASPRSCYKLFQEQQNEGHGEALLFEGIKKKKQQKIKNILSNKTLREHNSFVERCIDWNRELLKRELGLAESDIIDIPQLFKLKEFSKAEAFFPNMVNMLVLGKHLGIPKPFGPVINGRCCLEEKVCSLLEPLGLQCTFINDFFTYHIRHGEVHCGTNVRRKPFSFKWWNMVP
Apaf-1 inh = inhibitors of human Apaf-1 apoptosome, primary screen, biochemical, DEVD-Rh110 fluorescence, uHTS; Apoptotic protease-activating factor 1 (Homo sapiens), O14727; reconstituted apoptosome caspase-3 activity; inhibition, % at 20 µM; 330,000 compounds, 0.71% hits; AID 489030, 2010; active means inhibition of at least 40% at 20 µM;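 further: plate controls were DMSO wells for no effect and DEVD-CHO caspase inhibitor wells for full effect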
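Material: reconstituted apoptosome with Apaf-1, cytochrome c, caspase-9, procaspase-3, dATP / Buffer or medium: pH 7.5 Hepes buffer with CHAPS, BSA, DTT / Also added: cytochrome c with DEVD-Rh110 / Schedule: compound with Apaf-1, dATP, procaspase-3 30 min, then 50 min reaction, room temperature / Technique: rhodamine 110 fluorescence at Ex 480/Em 540 nm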
UCH37 inh = inhibitors of human UCH37 deubiquitinase, primary screen, biochemical, Ub-AMC cleavage, fluorescence; Ubiquitin carboxyl-terminal hydrolase isozyme L5 (Homo sapiens), Q9Y5K5; purified proteasome/UCH37; inhibition, % (test concentration not listed); 330,000 compounds, 0.33% hits; AID 588478, 2011;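 active means mean inhibition over replicate wells above about 20%, limit read from the data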;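 further: 0% = compound-free wells with enzyme and 100% = wells lacking proteasome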
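Material: Human UCH37 enzyme supplied as purified proteasome complex | Schedule: 30 min compound-proteasome preincubation then 25 min substrate reaction, room temperature | Detection: AMC fluorescence from Ub-AMC cleavage, excitation 355 nm, emission 460 nm | Benchmarks: Wells without proteasome as full block, compound-free enzyme plus substrate as uninhibited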
Apaf-1 inh conf2 = Apaf-1 inhibitors, single-dose retest, confirmation, biochemical, fluorescence, DEVD-Rh110, 20 µM. shares compounds with Apaf-1 inh. inhibition, % at 20 µM. reconstituted apoptosome, caspase-3 DEVD-Rh110 fluorescence. 1,800 compounds, 25% hits;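 active means mean inhibition of at least 40% at 20 µM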;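 further: plate controls were DMSO wells for no effect and DEVD-CHO caspase inhibitor control wells for full effect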
Rh110 interf inh = Rh110 fluorescence interference by putative Apaf-1 inhibitors, confirmation, artefact control for Apaf-1 inhibitor project, biochemical, 20 µM | 1,800 tested, under 10 active | shares compounds with Apaf-1 inh | quenched caspase reaction | AID 504615, 2011 | activation (fluorescence interference), % at 20 µM;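 active means signal rise of 40% or more at 20 µM, treated as a fluorescence artifact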
Fluor interf inh = fluorescence interference of Apaf-1 inhibitor hits, dose response, artefact control for Apaf-1 inhibitor project | shares compounds with Apaf-1 inh | fluorescence interference counterscreen, Apaf-1 assay format | IC50, µM | 460 tested, under 10 active | AID 588538, 2011; call rule not given here
Active calls of the source: *. The list is not random: actives were taken first. Their share in the collection is about 2%.

What do the screens show for `Cc1cc(C)cc(NC(=S)Nc2cccc3cnccc23)c1`?
Apaf-1 inh: 98*; UCH37 inh: 4; Apaf-1 inh conf2: 17; Rh110 interf inh: -1

Results for S=c1[nH]c2ncccc2o1 ?
CTSL1 counter: 3; GSTO1 inh: 4; PP5 primary: 1; PAD4 FP inh: 0; Apaf-1 inh: -7; UCH37 inh: 6

What do the screens show for `CCc1cccc(C)c1NC(=O)c1ccccc1`?
CTSL1 counter: 2; GSTO1 inh: 3; PP5 primary: -2; PAD4 FP inh: -7; Apaf-1 inh: -1; UCH37 inh: 2

What do the screens show for `CC(C)=CCC/C(C)=C/CNC(=O)C[C@H]1C[C@H](C(=O)N2CCOCC2)[C@@]2(C)c3[nH]c4ccc(Cl)cc4c3CCN2C1=O`?
PAD4 FP inh: 0; Apaf-1 inh: 42*; UCH37 inh: 1; Apaf-1 inh conf2: 27; Rh110 interf inh: 10

What do the screens show for `Cc1ccccc1NS(=O)(=O)c1cc(C(=O)NCc2ccncc2)ccc1Cl`?
CTSL1 counter: -1; GSTO1 inh: 1; PP5 primary: 2; PAD4 FP inh: -2; Apaf-1 inh: 10; UCH37 inh: 4

How did CCOC(=O)C1CCN(C(=O)c2ccc3c(c2)NC(=O)/C(=C\c2cccc(C)c2)S3)CC1 do in these assays?
CTSL1 counter: -4; GSTO1 inh: -206; PP5 primary: 6; PAD4 FP inh: -6; Apaf-1 inh: 40*; UCH37 inh: -14; Apaf-1 inh conf2: 22; Rh110 interf inh: 1

Results for COC(=O)C1=C(C)N(Cc2ccccc2)C(=NCc2ccc(OC)cc2)N[C@H]1c1cccc(F)c1 ?
CTSL1 counter: 7; GSTO1 inh: 9; PP5 primary: -6; PAD4 FP inh: -8; Apaf-1 inh: 56*; UCH37 inh: -1; Apaf-1 inh conf2: 11; Rh110 interf inh: 9

What do the screens show for `COC(=O)c1ccc(C(=O)OC)c(NC(=O)CN2CCN(c3ccccc3OC)CC2)c1`?
CTSL1 counter: 4; GSTO1 inh: 24; PP5 primary: 3; PAD4 FP inh: 0; Apaf-1 inh: 8; UCH37 inh: 2

How did COc1ccc(-n2c(NC(=O)c3ccco3)c(C#N)c3nc4ccccc4nc32)cc1 do in these assays?
CTSL1 counter: 1; GSTO1 inh: 19; PP5 primary: 2; PAD4 FP inh: 10; Apaf-1 inh: 96*; UCH37 inh: -109; Apaf-1 inh conf2: 93*; Rh110 interf inh: 3; Fluor interf inh: >100

How did COC/C=C/C1=CC2=CC(=O)C(C)(OC(=O)c3cccs3)C(=O)C2=CO1 (configuration not stated) do in these assays?
CTSL1 counter: 1; GSTO1 inh: 10; PP5 primary: 3; PAD4 FP inh: 6; Apaf-1 inh: -2

How did Cc1cccc(NC(=O)CN2CCN(C(=O)c3oc4c(Cl)cccc4c3C)CC2)c1C do in these assays?
PP5 primary: 5; PAD4 FP inh: -1; Apaf-1 inh: 70*; UCH37 inh: 4; Apaf-1 inh conf2: 17; Rh110 interf inh: 8

Results for COc1ccc(NC(=O)c2c(N)no[n+]2[O-])cc1 ?
CTSL1 counter: 3; GSTO1 inh: 4; PP5 primary: -1; PAD4 FP inh: 6; Apaf-1 inh: -1; UCH37 inh: 6

What do the screens show for `CC(=O)C[C@H](O)CC(=O)[C@H]1OC(=O)CCCCCc2ccccc21`?
PAD4 FP inh: 1; Apaf-1 inh: -5; UCH37 inh: 1

How did Cc1ccccc1NC(=O)CSc1ccc(-c2ccco2)nn1 do in these assays?
CTSL1 counter: -1; GSTO1 inh: 17; PP5 primary: 2; PAD4 FP inh: 0; Apaf-1 inh: 0; UCH37 inh: 1

What do the screens show for `COC/C=C/C1=CC2=CC(=O)C(C)(OC(=O)C3CCCC3)C(=O)C2=CO1` (configuration not stated)?
CTSL1 counter: 4; GSTO1 inh: 34; PP5 primary: 4; PAD4 FP inh: 0; Apaf-1 inh: 16; UCH37 inh: 1

How did Cc1cc(SCC2=NNC(=O)C2)c(Cl)cc1Cl do in these assays?
CTSL1 counter: 3; GSTO1 inh: 26; PP5 primary: 0; PAD4 FP inh: -5; Apaf-1 inh: 47*; UCH37 inh: 3; Apaf-1 inh conf2: 33; Rh110 interf inh: -1

How did CCOC(=O)C(C#N)=NNc1ccccc1OC do in these assays?
UCH37 inh: 2

How did Cc1cccc(NC(=O)c2sc3nc4c(c(-c5cccs5)c3c2N)CN(C)CC4)c1 do in these assays?
CTSL1 counter: 2; GSTO1 inh: 6; PP5 primary: 5; PAD4 FP inh: -5; Apaf-1 inh: 50*; UCH37 inh: -9; Apaf-1 inh conf2: 24; Rh110 interf inh: 13

Results for COc1ccc2nc(C)cc(NN=Cc3cccc(OC)c3O)c2c1 ?
UCH37 inh: 6

Results for c1ccc(CNc2nc(NCc3ccccc3)c3ccccc3n2)cc1 ?
CTSL1 counter: -4; GSTO1 inh: -16; PP5 primary: 4; PAD4 FP inh: -3; Apaf-1 inh: 66*; UCH37 inh: -48; Apaf-1 inh conf2: 6; Rh110 interf inh: 0

What do the screens show for `Cc1ccc(S(=O)(=O)N2CCN(C(=O)COC(=O)c3cc([N+](=O)[O-])ccc3NCCO)CC2)c(C)c1`?
PAD4 FP inh: 0; Apaf-1 inh: 13

Results for CC(C)(C)OC(=O)[C@H](Cc1ccccc1)NC(=O)c1nc[nH]c1C(=O)N[C@@H](CCCCN)C(=O)OC(C)(C)C ?
PAD4 FP inh: 2; Apaf-1 inh: 51*; UCH37 inh: 0; Apaf-1 inh conf2: 10; Rh110 interf inh: 7

Results for C=CCn1c(=C2C(=O)NN=C2C)sc(=C2Sc3ccccc3N2CC)c1=O ?
UCH37 inh: 4

How did Cc1ccc(C(=O)NCC(=O)NCC(c2cccs2)N2CCOCC2)cc1 (configuration not stated) do in these assays?
PP5 primary: -2; PAD4 FP inh: -2; Apaf-1 inh: 40; UCH37 inh: -1

How did CCN(CC(=O)Nc1ccccc1OC)C(=O)c1ccccc1Sc1ccccc1C#N do in these assays?
PP5 primary: 1; PAD4 FP inh: 1; Apaf-1 inh: 58*; UCH37 inh: 0; Apaf-1 inh conf2: 42*; Rh110 interf inh: 9; Fluor interf inh: >100

Bioassay records as filed in PubChem BioAssay.
